Reference: ChEMBL document CHEMBL4425140, “Discovery of a Potent and Selective Coactivator Associated Arginine Methyltransferase 1 (CARM1) Inhibitor by Virtual Screening” (J Med Chem, 2016)
Active and inactive are the calls of the source. The calls are words filed in the database; no cut-off is given here.

Key:
[1] = target: T1, Histone-arginine methyltransferase CARM1 (Homo sapiens, UniProt Q86X55); assay: Inhibition of full-length Halo-tagged human CARM1 (1 to 608 residues) expressed in 293-F cells using [3H]-SAM and biotinylated histone peptides by scintillation proximity based radiometric assay; type: cell-based
T1 sequence (Q86X55 whole entry): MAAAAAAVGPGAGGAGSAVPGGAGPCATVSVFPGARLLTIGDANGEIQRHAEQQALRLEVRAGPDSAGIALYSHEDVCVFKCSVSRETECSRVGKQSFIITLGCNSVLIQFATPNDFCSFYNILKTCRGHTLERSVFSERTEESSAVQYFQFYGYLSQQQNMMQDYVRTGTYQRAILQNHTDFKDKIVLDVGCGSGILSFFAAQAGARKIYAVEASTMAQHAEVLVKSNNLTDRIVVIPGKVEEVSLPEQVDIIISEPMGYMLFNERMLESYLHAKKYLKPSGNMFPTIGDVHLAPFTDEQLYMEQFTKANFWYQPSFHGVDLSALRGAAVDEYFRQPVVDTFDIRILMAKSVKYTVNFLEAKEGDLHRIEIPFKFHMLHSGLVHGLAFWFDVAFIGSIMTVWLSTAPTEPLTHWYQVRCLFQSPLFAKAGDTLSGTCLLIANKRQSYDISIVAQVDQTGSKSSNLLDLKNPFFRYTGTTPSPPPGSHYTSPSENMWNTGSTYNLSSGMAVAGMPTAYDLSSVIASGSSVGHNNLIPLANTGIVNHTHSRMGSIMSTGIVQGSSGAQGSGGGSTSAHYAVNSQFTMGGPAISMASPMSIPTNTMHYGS

[2] = target: Protein arginine N-methyltransferase 6 (Homo sapiens, UniProt Q96LA8); assay: Inhibition of PRMT6 (unknown origin)
Sequence of Protein arginine N-methyltransferase 6 (Q96LA8 whole entry): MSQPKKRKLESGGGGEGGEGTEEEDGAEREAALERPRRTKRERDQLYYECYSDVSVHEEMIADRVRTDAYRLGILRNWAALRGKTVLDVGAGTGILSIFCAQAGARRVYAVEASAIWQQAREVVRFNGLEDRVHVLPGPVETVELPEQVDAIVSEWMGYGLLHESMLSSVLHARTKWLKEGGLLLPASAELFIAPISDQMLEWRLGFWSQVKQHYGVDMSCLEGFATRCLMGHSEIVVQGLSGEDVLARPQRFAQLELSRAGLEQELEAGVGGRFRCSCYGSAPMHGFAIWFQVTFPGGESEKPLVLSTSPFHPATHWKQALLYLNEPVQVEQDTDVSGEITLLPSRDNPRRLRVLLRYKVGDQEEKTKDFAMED

[3] = target: Protein arginine N-methyltransferase 8 (Homo sapiens, UniProt Q9NR22); assay: Inhibition of PRMT8 (unknown origin)
Sequence of Protein arginine N-methyltransferase 8 (Q9NR22 whole entry, the tested form may be a part): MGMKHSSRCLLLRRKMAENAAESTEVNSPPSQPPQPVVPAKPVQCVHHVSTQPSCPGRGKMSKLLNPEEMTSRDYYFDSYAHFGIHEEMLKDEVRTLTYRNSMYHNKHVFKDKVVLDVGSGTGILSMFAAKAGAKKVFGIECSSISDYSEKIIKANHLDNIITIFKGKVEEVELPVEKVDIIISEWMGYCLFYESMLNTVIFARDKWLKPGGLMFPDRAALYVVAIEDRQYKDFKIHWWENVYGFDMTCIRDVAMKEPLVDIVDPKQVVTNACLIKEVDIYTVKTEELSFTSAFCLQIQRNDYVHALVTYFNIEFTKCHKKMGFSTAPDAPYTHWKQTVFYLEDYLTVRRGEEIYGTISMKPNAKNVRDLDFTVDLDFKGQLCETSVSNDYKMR

[4] = target: T2, Histone-arginine methyltransferase CARM1 (Homo sapiens) (UniProt Q86X55); assay: Inhibition of full-length Halo-tagged human CARM1 (1 to 608 residues) expressed in 293-F cells at 10 uM using [3H]-SAM and biotinylated histone peptides by scintillation proximity based radiometric assay; type: cell-based
T2 sequence (whole entry): T1 sequence (Q86X55 whole entry)
Summary of the method: (§1)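 Radiometric scintillation proximity assay. Tag-cleaved full-length human CARM1 (1–608) at 25 nM, with 0.7 μM C-terminally biotinylated H3 1–25 peptide and 1.9 μM [3H]-SAM in 20 mM bicine pH 8.5. Transfer of tritiated methyl to the peptide counted as cpm. Single compound concentration per line.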

[5] = target: T2, Histone-arginine methyltransferase CARM1 (Homo sapiens); assay: Inhibition of full-length Halo-tagged human CARM1 (1 to 608 residues) expressed in 293-F cells at 50 uM using [3H]-SAM and biotinylated histone peptides by scintillation proximity based radiometric assay; type: cell-based; summary of the method: as §1
[6] = target: T1, Histone-arginine methyltransferase CARM1; assay: Binding affinity to full-length Halo-tagged human CARM1 (1 to 608 residues) expressed in 293-F cells by surface plasmon resonance assay
Summary of the method: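 About 4500 RU of CARM1 amine-coupled to a CM5 chip, blank cell used for reference subtraction. Compounds serially diluted in DMSO, then into HBS-EP buffer at 5% DMSO final. Contact time 30 s at 75 μL/min.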

[7] = target: T2, Histone-arginine methyltransferase CARM1 (Homo sapiens); assay: Binding affinity to full-length Halo-tagged human CARM1 (1 to 608 residues) expressed in 293-F cells assessed as change in melting temperature by Sypro orange dye based differential scanning fluorimetry; type: cell-based
[8] = target: T2, Histone-arginine methyltransferase CARM1 (Homo sapiens); assay: Binding affinity to full-length Halo-tagged human CARM1 (1 to 608 residues) expressed in 293-F cells assessed as change in aggregation temperature by differential static light scattering; type: cell-based
Summary of the method: (§2)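 Full-length human CARM1 (residues 1–608) expressed as a HaloTag fusion in FreeStyle 293-F cells, HaloTag-purified, tag removed with TEV. Heated from 30 to 80 °C at 1 °C/min; aggregation temperature shift read by static light scattering.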

[9] = target: T2, Histone-arginine methyltransferase CARM1 (Homo sapiens); assay: Binding affinity to full-length Halo-tagged human CARM1 (1 to 608 residues) expressed in 293-F cells assessed as change in melting temperature in presencee of SAM by Sypro orange dye based differential scanning fluorimetry; type: cell-based
[10] = target: T2, Histone-arginine methyltransferase CARM1 (Homo sapiens); assay: Binding affinity to full-length Halo-tagged human CARM1 (1 to 608 residues) expressed in 293-F cells assessed as change in aggregation temperature in presence of SAM by differential static light scattering; type: cell-based; summary of the method: as §2
[11] = target: T2, Histone-arginine methyltransferase CARM1 (Homo sapiens); assay: Inhibition of CARM1 in HEK293 cells assessed as reduction in BAF155 methylation at 10 uM incubated for 48 hrs by SDS-PAGE and immunoblotting
[12] = Selectivity index, ratio of IC50 for RMT6 (unknown origin) to IC50 for full-length Halo-tagged human CARM1 (1 to 608 residues) expressed in 293-F cells; type: cell-based
[13] = target: Protein arginine N-methyltransferase 1 (Homo sapiens, UniProt Q99873); assay: Inhibition of PRMT1 (unknown origin)
Sequence of Protein arginine N-methyltransferase 1 (Q99873 whole entry): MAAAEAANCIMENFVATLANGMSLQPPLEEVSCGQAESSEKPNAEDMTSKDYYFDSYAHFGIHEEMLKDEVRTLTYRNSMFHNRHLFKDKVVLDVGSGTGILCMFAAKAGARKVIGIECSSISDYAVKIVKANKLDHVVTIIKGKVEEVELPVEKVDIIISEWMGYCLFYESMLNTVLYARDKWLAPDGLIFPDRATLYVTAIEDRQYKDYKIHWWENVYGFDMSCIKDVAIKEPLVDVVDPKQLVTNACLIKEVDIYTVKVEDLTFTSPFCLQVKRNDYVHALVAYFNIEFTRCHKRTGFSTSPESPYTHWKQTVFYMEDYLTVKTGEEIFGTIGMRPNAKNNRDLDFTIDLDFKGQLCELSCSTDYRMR

[14] = target: Protein arginine N-methyltransferase 3 (Homo sapiens, UniProt O60678); assay: Inhibition of PRMT3 (unknown origin)
Sequence of Protein arginine N-methyltransferase 3 (O60678 whole entry): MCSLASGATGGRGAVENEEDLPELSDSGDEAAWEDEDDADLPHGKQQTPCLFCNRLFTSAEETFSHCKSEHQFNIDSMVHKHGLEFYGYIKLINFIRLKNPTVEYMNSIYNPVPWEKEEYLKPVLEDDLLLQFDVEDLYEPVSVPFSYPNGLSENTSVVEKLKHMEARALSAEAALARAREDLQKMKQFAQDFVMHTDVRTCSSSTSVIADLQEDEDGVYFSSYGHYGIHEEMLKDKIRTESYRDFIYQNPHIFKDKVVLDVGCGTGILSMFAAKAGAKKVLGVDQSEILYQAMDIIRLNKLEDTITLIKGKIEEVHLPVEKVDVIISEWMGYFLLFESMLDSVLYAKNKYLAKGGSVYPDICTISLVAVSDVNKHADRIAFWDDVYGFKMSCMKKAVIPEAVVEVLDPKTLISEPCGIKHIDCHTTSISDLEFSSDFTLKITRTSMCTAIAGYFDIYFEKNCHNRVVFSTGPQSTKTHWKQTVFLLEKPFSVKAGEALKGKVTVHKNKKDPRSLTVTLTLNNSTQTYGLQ

[15] = target: Protein arginine N-methyltransferase 5 (Homo sapiens, UniProt O14744); assay: Inhibition of PRMT5 (unknown origin)
Sequence of Protein arginine N-methyltransferase 5 (O14744 whole entry): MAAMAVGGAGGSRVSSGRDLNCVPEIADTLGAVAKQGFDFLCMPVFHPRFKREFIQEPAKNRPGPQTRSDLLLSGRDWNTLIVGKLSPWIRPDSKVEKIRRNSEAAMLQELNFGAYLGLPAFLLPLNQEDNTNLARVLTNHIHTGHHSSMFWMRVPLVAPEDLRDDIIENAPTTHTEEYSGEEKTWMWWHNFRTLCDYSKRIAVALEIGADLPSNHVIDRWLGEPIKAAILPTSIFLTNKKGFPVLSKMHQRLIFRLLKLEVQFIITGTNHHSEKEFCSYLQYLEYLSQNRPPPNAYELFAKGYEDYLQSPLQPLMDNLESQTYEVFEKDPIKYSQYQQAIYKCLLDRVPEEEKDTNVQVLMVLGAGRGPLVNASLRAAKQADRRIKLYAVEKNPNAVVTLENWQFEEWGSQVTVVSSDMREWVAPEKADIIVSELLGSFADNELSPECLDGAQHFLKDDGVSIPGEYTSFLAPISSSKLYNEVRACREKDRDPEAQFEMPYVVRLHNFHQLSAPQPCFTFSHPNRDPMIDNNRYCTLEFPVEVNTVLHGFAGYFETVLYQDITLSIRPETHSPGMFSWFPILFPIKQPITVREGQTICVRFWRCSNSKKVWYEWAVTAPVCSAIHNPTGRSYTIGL

[16] = target: T3, Protein arginine N-methyltransferase 7 (Homo sapiens, UniProt Q9NVM4); assay: Inhibition of PRMT7 (unknown origin)
T3 sequence (Q9NVM4 whole entry): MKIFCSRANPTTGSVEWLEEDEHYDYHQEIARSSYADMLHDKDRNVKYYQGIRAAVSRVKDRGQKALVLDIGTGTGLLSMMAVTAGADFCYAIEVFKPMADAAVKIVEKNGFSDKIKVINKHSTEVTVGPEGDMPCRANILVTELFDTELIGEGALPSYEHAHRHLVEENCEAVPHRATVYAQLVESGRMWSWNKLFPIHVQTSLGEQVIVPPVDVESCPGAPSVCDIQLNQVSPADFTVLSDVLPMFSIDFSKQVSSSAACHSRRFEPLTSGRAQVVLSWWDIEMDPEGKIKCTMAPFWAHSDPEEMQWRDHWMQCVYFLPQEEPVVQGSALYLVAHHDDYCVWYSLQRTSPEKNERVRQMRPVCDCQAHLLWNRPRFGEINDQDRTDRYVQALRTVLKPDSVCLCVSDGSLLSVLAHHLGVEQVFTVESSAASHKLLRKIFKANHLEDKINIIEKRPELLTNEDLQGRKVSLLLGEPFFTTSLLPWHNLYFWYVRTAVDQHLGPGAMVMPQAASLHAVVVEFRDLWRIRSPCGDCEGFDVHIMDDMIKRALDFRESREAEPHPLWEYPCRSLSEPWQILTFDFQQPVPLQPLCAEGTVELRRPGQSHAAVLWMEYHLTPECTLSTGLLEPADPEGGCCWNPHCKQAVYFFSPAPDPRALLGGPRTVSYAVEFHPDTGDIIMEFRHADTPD

[17] = target: T2, Histone-arginine methyltransferase CARM1 (Homo sapiens); assay: Non-competitive inhibition of full-length Halo-tagged human CARM1 (1 to 608 residues) expressed in 293-F cells using [3H]-SAM and increasing biotinylated histone peptides by scintillation proximity based radiometric assay; type: cell-based
[18] = target: T2, Histone-arginine methyltransferase CARM1 (Homo sapiens); assay: Non-competitive inhibition of full-length Halo-tagged human CARM1 (1 to 608 residues) expressed in 293-F cells using increasing [3H]-SAM and biotinylated histone peptides by scintillation proximity based radiometric assay; type: cell-based
[19] = target: T2, Histone-arginine methyltransferase CARM1 (Homo sapiens); assay: Inhibition of CARM1 in HEK293 cells assessed as reduction in BAF155 methylation at 1 uM incubated for 48 hrs by SDS-PAGE and immunoblotting

SMILES | IC50 ([1]; read-out: IC50) [µM] | IC50 ([2]; read-out: IC50) [µM] | inhibition [4] | inhibition [5] | IC50 [1] | IC50 [2] | IC50 [3] | also measured
CNCCNC1CCN(c2cccc(-c3ccnc(C)n3)c2)CC1 | 11.1 | 8.9 | Active | Active | – | – | – | IC50 ([3]; read-out: IC50): 26 µM
CNCC(=O)NCc1cccnc1Oc1ccc(F)cc1F | – | – | – | – | Not Active | Not Active | – | –
CNCCN1CCCC1 | 3.1 | 1.9 | Active | Active | – | – | – | IC50 ([3]; read-out: IC50): 10 µM
CC(Cc1c[nH]c2ccccc12)NC(=O)CN (configuration not stated) | > 65 | – | Active | Active | – | Not Active | Not Active | –
NCC(=O)NCCc1ccccc1 | 20.5 | – | – | – | – | Not Active | Not Active | Kd [6]: Not Active
CC(N)C(=O)NCc1ccccc1 (configuration not stated) | > 20 | – | Active | Active | – | Not Active | Not Active | –
NC1(C(=O)NCc2cccnc2Oc2ccc(F)cc2F)CC1 | – | – | – | – | Not Active | Not Active | – | –
CN[C@@H](C)C(=O)NCc1cccnc1Oc1ccc(F)cc1F | – | – | – | – | Not Active | Not Active | – | –
C[C@H](N)C(=O)NCc1cccnc1Oc1ccc(F)cc1F | 1.9 | 14 | Active | Active | – | – | Not Active | ΔTm [7]: 2.1 °C; ΔTm [8]: 1.9 °C; Activity [9]: Active; Activity [10]: Active; Kd ([6]; read-out: Kd): 9 µM
CNCCN1CCC(OCc2ccccc2)CC1 | – | – | – | – | – | – | – | inhibition [11]: Active
Cc1cc(C)n(-c2ccc(CNC(=O)C(C)N)cc2)n1 (configuration not stated) | – | – | – | – | Not Active | Not Active | – | –
C[C@@H](N)C(=O)NCc1cccnc1Oc1ccc(F)cc1F | > 40 | – | – | – | – | Not Active | – | –
CCC(c1ccc(OC)cc1)N(C)CCN (configuration not stated) | – | > 25 | – | – | Not Active | – | Not Active | –
Cc1cc(OCCNCCN)ccc1C(C)C | 16.6 | – | – | – | – | Not Active | Not Active | Kd [6]: Not Active
NCC(=O)NCc1cccnc1Oc1ccc(F)cc1F | – | – | – | – | – | Not Active | – | –
NCCN1CCC(c2nnc(Cn3ccnc3)n2C2CC2)CC1 | > 50 | – | Active | Active | – | Not Active | Not Active | –
C[C@H](N)C(=O)NCc1cccnc1N(C)Cc1ccccc1 | > 30 | – | Active | Active | – | Not Active | Not Active | –
Cc1cc(C)cc(Oc2ccc(CNC(=O)[C@H](C)N)cc2C)c1 | 0.05 | 5.2 | – | – | – | – | – | IC50 ([3]; read-out: IC50): > 50 µM; Ratio IC50 [12]: > 100; IC50 [13]: > 100 µM; IC50 [14]: > 100 µM; IC50 [15]: > 100 µM; IC50 [16]: > 100 µM; inhibition [17]: Active; inhibition [18]: Active; inhibition [19]: inactive; inhibition [11]: inactive
CN(CCN)Cc1ccccc1 | 7.5 | 2.5 | Active | Active | – | – | – | IC50 ([3]; read-out: IC50): 6 µM
CC(C)(N)C(=O)NCc1cccnc1Oc1ccc(F)cc1F | – | – | – | – | Not Active | Not Active | – | –
